Measured values: ChEMBL document CHEMBL4033702, “Challenges in the development of an M4 PAM preclinical candidate: The discovery, SAR, and in vivo characterization of a series of 3-aminoazetidine-derived amides” (Bioorg Med Chem Lett, 2017)
Values after ≈ are worked out from the molar mass of the structure shown.

Columns and labels:
Rattus norvegicus [1] = experiment: Reversal of amphetamine-induced hyperlocomotion in po dosed Sprague-Dawley rat pretreated 30 mins post habituation in the chamber followed by amphetamine injection after 30 mins measured after 60 mins; assay type: functional; settings: read-out: MED
Method in brief: (§1)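 Male Sprague-Dawley rats, n = 6–24 per dose group, were habituated in the chamber for 30 min. The compound or vehicle (10% tween-80 in water, v/v) was then given orally. Amphetamine 0.75 mg/kg was injected subcutaneously 30 min later. Total ambulations over t = 60–120 min gave % reversal of AHL, reported as mean ± SEM.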

Brain [2] = experiment: Drug level in Sprague-Dawley rat brain at 0.3 mg/kg, po; assay type: ADME, organism-based; settings: in vivo, read-out: Drug uptake
Cytochrome P450 2C9 = Cytochrome P450 2C9 (Homo sapiens, UniProt P11712); experiment: Inhibition of CYP2C9 (unknown origin); assay type: ADME
Rattus norvegicus [3] = experiment: Volume of distribution at steady state in iv or po dosed Sprague-Dawley rat; assay type: ADME, organism-based; settings: in vivo
Method in brief: (§2)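 IV and PO pharmacokinetics in male Sprague-Dawley rats, n = 1–3. The oral dose was a 2–3 mg/kg solution. Plasma clearance, Vss and oral bioavailability were determined.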

Brain [4] = experiment: Drug level in Sprague-Dawley rat brain at 10 mg/kg, po; assay type: ADME, organism-based; settings: in vivo, read-out: Drug uptake
Brain [5] = experiment: Drug level in Sprague-Dawley rat brain at 0.03 mg/kg, po; assay type: ADME, organism-based; settings: in vivo, read-out: Drug uptake
[6] = Clearance in iv or po dosed Sprague-Dawley rat; assay type: ADME, organism-based; settings: in vivo; method in brief: as §2
[7] = molecular target: Sodium-dependent dopamine transporter (Homo sapiens, UniProt Q01959); experiment: Displacement of [3H]BTCP from human recombinant dopamine transporter expressed in CHO cells; assay type: cell-based
Rattus norvegicus [8] = experiment: Oral bioavailability in Sprague-Dawley rat at 2 to 3 mg/kg; assay type: ADME, organism-based; settings: in vivo; method in brief: as §2
Cytochrome P450 2C19 = Cytochrome P450 2C19 (Homo sapiens, UniProt P33261); experiment: Inhibition of CYP2C19 (unknown origin); assay type: ADME
Salmonella typhimurium = experiment: Mutagenicity in Salmonella typhimurium by Ames test; assay type: toxicity; settings: salmonella enterica subsp. enterica serovar typhimurium
[9] = Aqueous solubility of the compound at pH 7.4; assay type: physicochemical; settings: buffer
Cytochrome P450 1A2 [10] = molecular target: T1, Cytochrome P450 1A2 (Homo sapiens, UniProt P05177); experiment: Inhibition of CYP1A2 (unknown origin); assay type: ADME
T1 sequence (P05177 whole entry): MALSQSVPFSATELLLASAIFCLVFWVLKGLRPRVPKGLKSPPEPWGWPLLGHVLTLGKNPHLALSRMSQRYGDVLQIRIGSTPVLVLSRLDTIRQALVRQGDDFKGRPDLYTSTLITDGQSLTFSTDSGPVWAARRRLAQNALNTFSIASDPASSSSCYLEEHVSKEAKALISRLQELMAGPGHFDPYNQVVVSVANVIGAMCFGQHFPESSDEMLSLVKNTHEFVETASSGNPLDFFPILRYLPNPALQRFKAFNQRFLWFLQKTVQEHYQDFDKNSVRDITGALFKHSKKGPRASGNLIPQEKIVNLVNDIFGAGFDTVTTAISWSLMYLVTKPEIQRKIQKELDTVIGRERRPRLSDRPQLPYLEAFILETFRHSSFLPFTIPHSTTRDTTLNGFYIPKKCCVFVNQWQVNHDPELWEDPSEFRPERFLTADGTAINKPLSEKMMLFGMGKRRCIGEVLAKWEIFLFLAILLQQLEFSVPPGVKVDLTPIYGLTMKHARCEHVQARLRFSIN

Rattus norvegicus [11] = experiment: Reversal of amphetamine-induced hyperlocomotion in Sprague-Dawley rat at 10 mg/kg, po pretreated 30 mins post habituation in the chamber followed by amphetamine injection after 30 mins measured after 60 mins; assay type: functional; method in brief: as §1
Cytochrome P450 1A2 [12] = molecular target: T1, Cytochrome P450 1A2; experiment: Time-dependent inhibition of CYP1A2 (unknown origin); assay type: ADME
Brain [13] = experiment: Drug level in Sprague-Dawley rat brain at 1 mg/kg, po; assay type: ADME, organism-based; settings: in vivo, read-out: Drug uptake

Cytochrome P450 2C19, sequence (P33261 whole entry): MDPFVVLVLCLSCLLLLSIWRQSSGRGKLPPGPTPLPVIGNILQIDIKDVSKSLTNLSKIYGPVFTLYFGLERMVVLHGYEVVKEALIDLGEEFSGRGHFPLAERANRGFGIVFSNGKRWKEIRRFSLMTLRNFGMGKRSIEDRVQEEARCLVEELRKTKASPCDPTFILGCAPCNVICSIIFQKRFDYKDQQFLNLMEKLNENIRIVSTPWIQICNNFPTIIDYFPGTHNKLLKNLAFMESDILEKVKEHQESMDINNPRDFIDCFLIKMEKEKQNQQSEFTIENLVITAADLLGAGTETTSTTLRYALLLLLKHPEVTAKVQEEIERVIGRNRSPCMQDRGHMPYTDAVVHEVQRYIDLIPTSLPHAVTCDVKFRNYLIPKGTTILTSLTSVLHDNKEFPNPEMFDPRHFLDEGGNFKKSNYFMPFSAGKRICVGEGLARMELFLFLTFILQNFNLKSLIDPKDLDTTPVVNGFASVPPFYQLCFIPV
Cytochrome P450 2C9, sequence (P11712 whole entry): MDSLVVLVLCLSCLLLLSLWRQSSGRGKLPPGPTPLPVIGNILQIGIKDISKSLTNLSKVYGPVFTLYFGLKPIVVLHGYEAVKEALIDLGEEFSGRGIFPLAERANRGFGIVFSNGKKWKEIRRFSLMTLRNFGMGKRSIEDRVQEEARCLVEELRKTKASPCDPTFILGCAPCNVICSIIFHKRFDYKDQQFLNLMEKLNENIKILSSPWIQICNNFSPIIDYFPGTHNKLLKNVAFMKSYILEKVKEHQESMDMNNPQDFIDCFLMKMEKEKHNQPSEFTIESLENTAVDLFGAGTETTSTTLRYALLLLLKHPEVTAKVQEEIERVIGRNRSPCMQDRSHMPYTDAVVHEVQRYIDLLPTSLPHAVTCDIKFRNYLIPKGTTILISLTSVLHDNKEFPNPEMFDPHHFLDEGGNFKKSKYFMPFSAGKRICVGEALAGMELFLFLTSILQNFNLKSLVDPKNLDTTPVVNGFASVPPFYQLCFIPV
Sodium-dependent dopamine transporter, sequence (Q01959 whole entry): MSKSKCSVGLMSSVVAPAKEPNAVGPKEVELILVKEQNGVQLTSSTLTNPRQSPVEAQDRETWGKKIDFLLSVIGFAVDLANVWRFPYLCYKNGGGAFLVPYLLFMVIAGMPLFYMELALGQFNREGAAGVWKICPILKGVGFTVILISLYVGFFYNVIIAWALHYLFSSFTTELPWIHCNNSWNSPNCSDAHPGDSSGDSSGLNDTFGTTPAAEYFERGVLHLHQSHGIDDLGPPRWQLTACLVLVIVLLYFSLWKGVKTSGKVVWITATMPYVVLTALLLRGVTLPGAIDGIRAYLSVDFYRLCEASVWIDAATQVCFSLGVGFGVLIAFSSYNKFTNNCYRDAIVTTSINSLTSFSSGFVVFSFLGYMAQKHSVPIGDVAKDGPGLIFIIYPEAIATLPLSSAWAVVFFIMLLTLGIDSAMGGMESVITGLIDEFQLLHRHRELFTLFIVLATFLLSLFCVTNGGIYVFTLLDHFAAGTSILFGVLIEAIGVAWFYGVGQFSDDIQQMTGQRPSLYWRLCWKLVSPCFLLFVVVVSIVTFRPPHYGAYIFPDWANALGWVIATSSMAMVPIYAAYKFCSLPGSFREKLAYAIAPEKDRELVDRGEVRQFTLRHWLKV

Work on `Cc1nnc2sc(C(=O)NC3CN(c4cccc(F)c4F)C3)c(N)c2c1C` yielded a minimal effective dose (Rattus norvegicus [1]) of 0.3 mg/kg, a concentration (Brain [2]) of 37 nM and an IC50 (Cytochrome P450 2C9) of 3.8 µM. It also gave a Vdss (Rattus norvegicus [3]) of 0.67 L/kg, a concentration (Brain [4]) of 820 nM and a concentration (Brain [5]) of 4.6 nM. For the same compound, the clearance [6] was 16 mL/min/kg, the IC50 [7] was 0.45 µM and the F (Rattus norvegicus [8]) was 38%. For the same compound, the IC50 (Cytochrome P450 2C19) was 6.3 µM, the Activity (Salmonella typhimurium) was “Non-Toxic” and the solubility [9] was 1.8 µM (≈ 0.701 µg/mL). For the same compound, the IC50 (Cytochrome P450 1A2 [10]) was 25 µM, the Activity (Rattus norvegicus [11]) was 64% and the TDI (Cytochrome P450 1A2 [12]) was “Not Active”. It also gave a concentration (Brain [13]) of 140 nM.
